Published values pooled from the literature.
Each line is one published result; the experiments were not run side by side.
Target: Misshapen-like kinase 1 (MINK1, Homo sapiens, UniProt Q8N4C8)

| SMILES | effect on | technique | concentration | remaining binding [%] |
| --- | --- | --- | --- | --- |
| Cc1cnn2ncc(-c3ccnc(N(C)C)n3)c2c1 | binding |  | 1 µM | 92 |
| c1cncc(-c2cccc(Nc3nccc(NC4CCCCC4)n3)c2)c1 | binding | competition with immobilised ligand | 10 µM | 4.8 |
| CN(C)c1ncc(F)c(-c2cnn3ncccc23)n1 | binding |  | 1 µM | 80 |
| C=CC(=O)N1CCC(C(=O)NCC(=O)N2CCN(c3nc(-c4cnc(N)nc4C(F)F)nc(N4CCOCC4)n3)CC2)CC1 | binding | competition with immobilised ligand | 1 µM | 99 |
| CN(C)c1nccc(-c2cnn3ncccc23)n1 | binding |  | 1 µM | 81 |
| O=C(Nc1cnc(Oc2ccc(F)cc2)nc1)N1CCc2ncccc2[C@@H]1c1ccc(F)cc1 | cell-free assay | competition with immobilised ligand | 1 µM | 100 |
| O=C(Nc1c[nH]nc1C(=O)NC1CCNCC1)c1cc(F)cc(F)c1 | binding | competition with immobilised ligand | 1 µM | 93 |
| CN(C)c1nccc(-c2cnc3ncccn23)n1 | binding |  | 1 µM | 82 |
| CC(C)(O)c1cncc(-c2nc3ccc(F)cc3n2C2CC2)c1 | cell-free assay | competition with immobilised ligand | 1 µM | 100 |
| C[C@H]1CCN(c2nccc(-c3cnn4ncccc34)n2)C1 | binding |  | 1 µM | 71 |
| Nc1ncc2c(n1)-c1c([nH]c3ccc(C#CC4CC4)cc13)CCCC2 | binding | competition with immobilised ligand | 1 µM | 94 |
| N[C@@H]1CCN(c2nccc(-c3cnn4ncccc34)n2)C1 | binding |  | 1 µM | 96 |
| C[C@H](c1cccc(C#N)c1)n1cc(Cl)cc(C(N)=O)c1=N | cell-free assay | competition with immobilised ligand | 1 µM | 88 |
| O=C(c1ccc(Nc2nccc(-c3cc4ccccc4s3)n2)cc1)N1CCC(N2CCCC2)CC1 | binding | competition with immobilised ligand | 1 µM | 57 |
| CSc1cccnc1N1CCN(Cc2nc3ccccc3[nH]2)CC1 | cell-free assay | competition with immobilised ligand | 1 µM | 89 |
| COc1ccnn2ncc(-c3ccnc(N(C)C)n3)c12 | binding |  | 1 µM | 81 |
| CN(C)C(=O)Cn1cc(-c2nc([C@@](C)(c3ccc(-c4cnc(N)nc4)cc3)C3CC3)no2)cn1 | cell-free assay | competition with immobilised ligand | 1 µM | 85 |
| FC(F)(F)Oc1cccc(-c2cnc3ccc(-c4ccncc4)nn23)c1 | binding | competition with immobilised ligand | 5 µM | 7.2 |
| O=C(c1ccc(Nc2ncc(Cl)c(-c3cc4ccccc4s3)n2)cc1)N1CCC(N2CCCC2)CC1 | binding | competition with immobilised ligand | 1 µM | 42 |
| N#Cc1ccc(Nc2ccc3[nH]c(=O)[nH]c3c2)c(Cl)c1 | cell-free assay | competition with immobilised ligand | 1 µM | 91 |
| O=C(NCCCN1CCOCC1)c1ccc(Nc2nccc(-c3cc4ccccc4s3)n2)cc1 | binding | competition with immobilised ligand | 1 µM | 46 |
| COc1cnc(Nc2cccc(S(N)(=O)=O)c2)nc1N1CCN(c2ccccc2)C(=O)C1 | binding | competition with immobilised ligand | 1 µM | 78 |
